Source: ChEMBL document CHEMBL3526050, “Elucidation of the metabolic pathways and the resulting multiple metabolites of almorexant, a dual orexin receptor antagonist, in humans” (Drug Metab Dispos, 2013)
Values joined by “and” are separate entries in the source; they are usually repeats but may differ in a detail not shown here. Equal entries are not always repeated. Values belong to the molecule of their own block, whether it stands above or below them.

Experiments:
[1] = Drug level in feces of healthy human treated with [14C]almorexant at 200 mg, po dosed as single dose; type: ADME, organism-based; conditions: in vivo
In short: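 Feces pooled by weight across 6 subjects (0–48 to 192–332 h) and extracted three times with acetonitrile, then dried and reconstituted. Analyzed by radio-LC-MS/MS with a methanol/acetonitrile gradient and scintillation-counted fractions. Procedural recovery was 73.0%. Reported as percent of administered radioactive dose.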

Homo sapiens [2] = test: Tmax in healthy human treated with [14C]almorexant at 200 mg, po dosed as single dose; type: ADME, organism-based; conditions: in vivo
In short: (§1)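 Plasma parent and metabolites M3, M5, M6, M8 after one 200 mg oral 14C dose in 6 fasted male subjects, sampled 0.17–240 h. Validated LC-MS/MS with penta-deuterated internal standards and positive ESI. Low range 0.4/1.0–100 ng/mL using supported liquid extraction, high range 50–1000 ng/mL using protein precipitation. Noncompartmental analysis, geometric means (95% CI), Tmax median (range).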

Homo sapiens [3] = test: Half life in healthy human treated with [14C]almorexant at 200 mg, po dosed as single dose; type: ADME, organism-based; conditions: in vivo; in short: as §1
Homo sapiens [4] = test: AUC (0 to infinity) in healthy human treated with [14C]almorexant at 200 mg, po dosed as single dose; type: ADME, organism-based, Plasma; set-up: dose 200 mg, route oral, time infinity; conditions: in vivo
Plasma [5] = test: Drug level in plasma of healthy human treated with [14C]almorexant at 200 mg, po dosed as single dose; type: ADME, organism-based; conditions: in vivo
In short: (§2)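 Plasma from 6 subjects given one 200 mg oral 14C dose, pooled over at least 2 time points and acetonitrile-precipitated. Radio-LC-MS/MS used a C18 column with ammonium formate pH 4.0/acetonitrile gradient and 0.15-min fractions scintillation-counted. Peak radioactivity converted to ng-equivalents/mL to give AUC0-t. Co-eluting metabolites grouped and expressed relative to parent AUC and to total radioactivity.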

Homo sapiens [6] = test: Cmax in healthy human treated with [14C]almorexant at 200 mg, po dosed as single dose; type: ADME, organism-based; set-up: dose 200 mg, route oral; conditions: in vivo
[7] = Terminal half life in po dosed healthy human; type: ADME, organism-based; conditions: in vivo, read-out: beta t1/2 (converted)
[8] = Clearance in po dosed healthy human; type: ADME, organism-based; conditions: in vivo
Homo sapiens [9] = test: Volume of distribution in po dosed healthy human; type: ADME, organism-based; conditions: in vivo
[10] = Absolute bioavailability in po dosed healthy human; type: ADME, organism-based; conditions: in vivo
[11] = Tmax in po dosed healthy human receiving additional evening dose; type: ADME, organism-based; conditions: in vivo
[12] = Tmax in po dosed healthy human; type: ADME, organism-based; conditions: in vivo
Homo sapiens [13] = test: Toxicity in healthy human assessed as effect on clinical laboratory parameters at 200 mg, po dosed as single dose; type: organism-based; conditions: in vivo
Homo sapiens [14] = test: AUC (0 to t) in healthy human at 200 mg, po dosed as single dose; type: ADME, organism-based, Plasma; conditions: in vivo; in short: as §2
Homo sapiens [15] = test: Toxicity in healthy human assessed as effect on ECG variables parameters at 200 mg, po dosed as single dose; type: organism-based; conditions: in vivo
[16] = Cmax in healthy human at 200 mg, po dosed as single dose; type: ADME, organism-based; set-up: dose 200 mg, route oral; conditions: in vivo; in short: as §1
[17] = Tmax in healthy human at 200 mg, po dosed as single dose; type: ADME, organism-based; conditions: in vivo; in short: as §1
[18] = Ratio of drug level in whole blood to plasma in healthy human at 200 mg, po dosed as single dose; type: ADME, organism-based; conditions: whole blood and plasma
In short: (§3)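 Six fasted healthy male subjects given one oral capsule of 200 mg almorexant with about 84 µCi 14C. EDTA blood taken pre-dose to 240 h. Whole blood (solubilized, peroxide-treated) and plasma counted in triplicate by liquid scintillation. Noncompartmental PK: Cmax/Tmax read directly, linear trapezoidal AUC extrapolated via λz, t1/2 = ln2/λz. Geometric mean (95% CI), Tmax median (range).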

Plasma [19] = test: AUC (0 to infinity) in healthy human plasma assessed as radioactivity at 200 mg, po dosed as single dose; type: ADME, organism-based; set-up: dose 200 mg, time infinity, route oral; conditions: in vivo; in short: as §3
Homo sapiens [20] = test: Toxicity in healthy human assessed as incidence of adverse events at 200 mg, po dosed as single dose; type: organism-based; conditions: in vivo
Homo sapiens [21] = test: Tmax in healthy human assessed as total radioactivity at 200 mg, po dosed as single dose; type: ADME, organism-based; conditions: in vivo; in short: as §3
Homo sapiens [22] = test: Toxicity in healthy human assessed as effect on vital signs parameters at 200 mg, po dosed as single dose; type: organism-based; conditions: in vivo
Plasma [23] = test: Half life in healthy human plasma assessed as radioactivity at 200 mg, po dosed as single dose; type: ADME, organism-based; conditions: in vivo; in short: as §3
[24] = Half life in healthy human at 200 mg, po dosed as single dose; type: ADME, organism-based; conditions: in vivo; in short: as §1
Homo sapiens [25] = test: Cmax in healthy human assessed as total radioactivity at 200 mg, po dosed as single dose; type: ADME, organism-based; set-up: dose 200 mg, route oral; conditions: in vivo; in short: as §3
[26] = Drug excretion in healthy human feces assessed as total radioactivity at 200 mg, po dosed as single dose; type: ADME, organism-based; conditions: in vivo
In short: (§4)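 Urine collected in 8-h then 24-h intervals, and all feces for 10 days (longer if recovery <90%) after one 200 mg oral 14C dose in 6 fasted males. Urine counted directly by liquid scintillation. Feces homogenized in water, and about 300 mg aliquots combusted before counting, done in triplicate. Stearic acid 14C quality controls were included.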

Blood [27] = test: Cmax in healthy human whole blood assessed as radioactivity at 200 mg, po dosed as single dose; type: ADME, organism-based; set-up: dose 200 mg, route oral; conditions: in vivo; in short: as §3
Homo sapiens [28] = test: Drug level in healthy human at 200 mg, po dosed as single dose relative to total radioactivity; type: ADME, organism-based; conditions: in vivo; in short: as §2
Blood [29] = test: Half life in healthy human whole blood assessed as radioactivity at 200 mg, po dosed as single dose; type: ADME, organism-based; conditions: in vivo; in short: as §3
Homo sapiens [30] = test: Toxicity in healthy human at 200 mg, po dosed as single dose; type: organism-based; conditions: in vivo
Homo sapiens [31] = test: Tlast in healthy human assessed as total radioactivity at 200 mg, po dosed as single dose; type: ADME, organism-based; conditions: in vivo
Homo sapiens [32] = test: Tlast in healthy human at 200 mg, po dosed as single dose; type: ADME, organism-based; conditions: in vivo; in short: as §2
Plasma [33] = test: Cmax in healthy human plasma assessed as radioactivity at 200 mg, po dosed as single dose; type: ADME, organism-based; set-up: dose 200 mg, route oral; conditions: in vivo; in short: as §3
Plasma [34] = test: Tmax in healthy human plasma assessed as radioactivity at 200 mg, po dosed as single dose; type: ADME, organism-based; conditions: in vivo; in short: as §3
Blood [35] = test: Tmax in healthy human whole blood assessed as radioactivity at 200 mg, po dosed as single dose; type: ADME, organism-based; conditions: in vivo; in short: as §3
Blood [36] = test: AUC (0 to infinity) in healthy human whole blood assessed as radioactivity at 200 mg, po dosed as single dose; type: ADME, organism-based; set-up: dose 200 mg, route oral, time infinity; conditions: in vivo; in short: as §3
Homo sapiens [37] = test: AUC (0 to t) in healthy human assessed as total radioactivity at 200 mg, po dosed as single dose; conditions: in vivo
[38] = AUC (0 to infinity) in healthy human at 200 mg, po dosed as single dose; type: ADME, organism-based; set-up: dose 200 mg, route oral, time infinity; conditions: plasma; in short: as §1
[39] = Drug excretion in healthy human urine assessed as total radioactivity at 200 mg, po dosed as single dose; type: ADME, organism-based; conditions: in vivo; in short: as §4
Homo sapiens [40] = test: AUC (0 to t) in healthy human treated with [14C]almorexant at 200 mg, po dosed as single dose; type: ADME, organism-based, Plasma; conditions: in vivo; in short: as §2
Homo sapiens [41] = test: Drug level in healthy human treated with [14C]almorexant at 200 mg, po dosed as single dose relative to almorexant; type: ADME, organism-based; conditions: in vivo; in short: as §2
Homo sapiens [42] = test: Tlast in healthy human treated with [14C]almorexant at 200 mg, po dosed as single dose; type: ADME, organism-based; conditions: in vivo; in short: as §2
Homo sapiens [43] = test: Drug level in healthy human treated with [14C]almorexant at 200 mg, po dosed as single dose relative to total radioactivity; type: ADME, organism-based; conditions: in vivo; in short: as §2

Drug metabolism [1]: metabolite_detected
Tmax (Homo sapiens [2]): 1 h
t1/2 (Homo sapiens [3]): 21.7 h
AUC (Homo sapiens [4]): 386 ng·h/mL
Drug metabolism (Plasma [5]): metabolite_detected
Cmax (Homo sapiens [6]): 61.4 ng/mL
SMILES: CNC(=O)[C@@H](c1ccccc1)N1CCc2cc(OC)c(O)cc2[C@@H]1CCc1ccc(C(F)(F)F)cc1

half-life [7]: 1070 min
CL/F [8]: 717 mL/min
Vd (Homo sapiens [9]): 683 L
bioavailability [10]: 11.4%
Tmax [11]: 3 h
Tmax [12]: 48 min
SMILES: CNC(=O)[C@@H](c1ccccc1)N1CCc2cc(OC)c(OC)cc2[C@@H]1CCc1ccc(C(F)(F)F)cc1 [ALMOREXANT]

Drug metabolism [1]: metabolite_detected
Drug metabolism (Plasma [5]): metabolite_detected
SMILES: COc1cc2cc[n+]([C@@H](C(N)=O)c3ccccc3)c(CCc3ccc(C(F)(F)F)cc3)c2cc1OC

Drug metabolism (Plasma [5]): metabolite_detected
SMILES: COc1cc2ccnc(CCc3ccc(C(F)(F)F)cc3)c2cc1OC

AUCt (Homo sapiens [14]): 61.2 ng.Eq.hr/ml
Cmax [16]: 113 ng/mL
Drug metabolism [1]: metabolite_detected
Tmax [17]: 48 min
blood plasma ratio [18]: 0.51
AUC (Plasma [19]): 51547 ng.Eq.hr/ml
Tmax (Homo sapiens [21]): 1.6 h
t1/2 (Plasma [23]): 78 h
half-life [24]: 1070 min
Cmax (Homo sapiens [25]): 1050 ng.Eq/ml
Drug excretion [26]: 38.7%
Cmax (Blood [27]): 678 ng.Eq/ml
Drug uptake (Homo sapiens [28]): 0.11%
t1/2 (Blood [29]): 39 h
Tlast (Homo sapiens [31]): 300 h
Drug metabolism (Plasma [5]): metabolite_detected
Tlast (Homo sapiens [32]): 1.6 h
Cmax (Plasma [33]): 1060 ng.Eq/ml
Tmax (Plasma [34]): 1 h
Tmax (Blood [35]): 1 h
AUC (Blood [36]): 26321 ng.Eq.hr/ml
AUC(0-t) (Homo sapiens [37]): 54100 ng.Eq.hr/ml
AUC(0-inf) [38]: 262 ng·h/mL
Drug excretion [39]: 8.34%
SMILES: CNC(=O)[C@@H](c1ccccc1)N1CCc2cc(OC)c(OC)cc2[14C@@H]1CCc1ccc(C(F)(F)F)cc1
Activity (Homo sapiens [13]): Non-toxic
Activity (Homo sapiens [15]): Non-toxic
Activity (Homo sapiens [20]): Non-toxic
Activity (Homo sapiens [22]): Non-toxic
Activity (Homo sapiens [30]): Non-toxic

Drug metabolism (Plasma [5]): metabolite_detected
SMILES: COc1cc2c(cc1O)[C@H](CCc1ccc(C(F)(F)F)cc1)NCC2

AUCt (Homo sapiens [40]): 331 ng.Eq.hr/ml
Tmax (Homo sapiens [2]): 1.5 h
Drug uptake (Homo sapiens [41]): 541%
t1/2 (Homo sapiens [3]): 10.4 h
Tlast (Homo sapiens [42]): 11 h
AUC (Homo sapiens [4]): 1039 ng·h/mL
Drug metabolism (Plasma [5]): metabolite_detected
Cmax (Homo sapiens [6]): 99.4 ng/ml and 49 ng.Eq/ml
Drug uptake (Homo sapiens [43]): 0.61%
SMILES: COc1cc2c(cc1OC)[C@H](CCc1ccc(C(F)(F)F)cc1)NCC2
